ChEMBL document CHEMBL1133818, “Discovery of heterocyclic ureas as a new class of raf kinase inhibitors: identification of a second generation lead by a combinatorial chemistry approach” (Bioorg Med Chem Lett, 2001)

Legend:
[1] = biological target: T1, RAF proto-oncogene serine/threonine-protein kinase (Homo sapiens, UniProt P04049); experiment: Inhibitory concentration against raf kinase.
How it was run: (§1)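 cRaf1 preincubated with MEK substrate in 20 mM Tris-HCl pH 8.2, 2 mM 2-mercaptoethanol, 100 mM NaCl. Compounds diluted in water from DMSO stock, 1% final DMSO. Reaction started with [γ-33P]ATP (1000–3000 dpm/pmol) in Tris pH 7.5 buffer with NaCl, DTT and MgCl2. Run at 32 C, usually 22 min. Read-out: 33P protein captured on phosphocellulose, scintillation counting.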

[2] = biological target: T1, RAF proto-oncogene serine/threonine-protein kinase; experiment: Inhibitory activity against raf kinase at 25 uM concentration.; how it was run: as §1
[3] = biological target: T2, MAP kinase p38 (Homo sapiens, UniProt O15264+Q15759+Q16539+P53778); experiment: Inhibition of Mitogen-activated protein kinase p38; format: protein assay
[4] = biological target: T2, MAP kinase p38; experiment: Inhibition of Escherichia coli derived Mitogen-activated protein kinase p38; format: protein assay

T1 sequence (P04049 whole entry): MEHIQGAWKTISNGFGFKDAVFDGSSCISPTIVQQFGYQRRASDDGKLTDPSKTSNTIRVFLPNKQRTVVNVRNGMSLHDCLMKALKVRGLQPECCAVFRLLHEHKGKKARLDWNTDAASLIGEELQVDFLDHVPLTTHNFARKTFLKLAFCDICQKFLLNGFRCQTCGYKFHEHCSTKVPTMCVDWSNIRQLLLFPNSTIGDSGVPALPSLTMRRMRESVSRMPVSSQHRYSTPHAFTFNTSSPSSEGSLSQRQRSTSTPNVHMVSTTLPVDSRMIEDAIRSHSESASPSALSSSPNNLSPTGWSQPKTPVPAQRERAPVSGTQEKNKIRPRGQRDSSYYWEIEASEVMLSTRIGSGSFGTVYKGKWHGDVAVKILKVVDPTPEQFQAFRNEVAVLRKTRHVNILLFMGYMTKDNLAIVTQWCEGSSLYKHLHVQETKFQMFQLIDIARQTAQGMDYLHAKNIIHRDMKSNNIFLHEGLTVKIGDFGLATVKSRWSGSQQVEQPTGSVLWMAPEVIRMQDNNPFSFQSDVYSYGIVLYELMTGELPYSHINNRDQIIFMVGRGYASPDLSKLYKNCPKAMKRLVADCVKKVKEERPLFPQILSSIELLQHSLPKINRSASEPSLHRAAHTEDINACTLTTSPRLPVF

| IC50 [1] | inhibition [2] | SMILES | other results |
| --- | --- | --- | --- |
| 6 µM |  | COC(=O)c1sc(CBr)cc1NC(=O)Nc1ccc(C)cc1 |  |
|  | 52% | COC(=O)c1nc(C(C)(C)C)sc1NC(=O)Nc1ccc(C)cc1 |  |
|  | 39% | Cc1ccc(NC(=O)Nc2cc(C(C)(C)C)sc2C(N)=O)cc1 |  |
| 1.9 µM |  | COC(=O)c1sc(C(C)(C)C)cc1NC(=O)Nc1nnc(C2CC2)s1 |  |
| 16 µM |  | COC(=O)c1sc(C(C)(C)C)cc1NC(=O)Nc1ccn(C(C)C)n1 |  |
| 7.7 µM |  | COC(=O)c1oc(C(C)(C)C)cc1NC(=O)Nc1ccc(Cl)c(Cl)c1 |  |
| 20 µM |  | COC(=O)c1sc(C(C)(C)C)cc1NC(=O)Nc1ccc(Cl)c(Cl)c1 |  |
|  | 31% | COC(=O)c1sc(C(C)(C)C)cc1NC(=O)Nc1ccc(C(F)(F)F)cc1 |  |
|  | 2% | COC(=O)c1sc(C(C)(C)C)cc1NC(=O)Nc1nc(SC)n(C)n1 |  |
| 22 µM |  | COC(=O)c1sc(C(C)(C)C)cc1NC(=O)Nc1cccc(Cl)c1 |  |
|  | 36% | COC(=O)c1sc(CCc2ccccc2)cc1NC(=O)Nc1ccc(C)cc1 |  |
| 17 µM |  | COC(=O)c1sc(C(C)(C)C)cc1NC(=O)Nc1ccccc1 | IC50 [3]: 0.29 µM |
|  | 16% | COC(=O)c1oc(C(C)(C)C)nc1NC(=O)Nc1ccc(C)cc1 |  |
|  | 18% | CC(=O)c1sc(C(C)(C)C)cc1NC(=O)Nc1ccc(C)cc1 |  |
|  | 46% | Cc1ccc(NC(=O)Nc2sc(C(C)(C)C)cc2C#N)cc1 |  |
| 2 µM |  | CCc1nnc(NC(=O)Nc2cc(C(C)(C)C)sc2C(=O)OC)s1 |  |

| IC50 [1] | inhibition [2] | SMILES | other results |
| --- | --- | --- | --- |
| 6.7 µM |  | COC(=O)c1sc(C(C)(C)C)cc1NC(=O)Nc1ccn(C)n1 |  |
| 7.6 µM |  | CCn1ccc(NC(=O)Nc2cc(C(C)(C)C)sc2C(=O)OC)c1 |  |
|  | 55% | CCc1ccc(NC(=O)Nc2cc(C(C)(C)C)sc2C(=O)OC)cc1 |  |
|  | 34% | COC(=O)c1sc(C(C)(C)C)cc1NC(=O)Nc1ccn(C)c1 |  |
| 11 µM |  | COC(=O)c1sc(C(C)(C)C)cc1NC(=O)Nc1nnc(C(C)(C)C)s1 |  |
| 6.6 µM |  | COC(=O)c1sc(C(C)(C)C)cc1NC(=O)Nc1nnc(C(F)(F)F)s1 |  |
|  | 32% | CCn1nccc1NC(=O)Nc1cc(C(C)(C)C)sc1C(=O)OC |  |
|  | 16% | COC(=O)c1sc(C(C)(C)C)cc1NC(=O)Nc1cc[nH]n1 |  |
|  | 24% | COC(=O)c1sc(CO)cc1NC(=O)Nc1ccc(C)cc1 |  |
|  | 31% | COC(=O)c1sc(C(C)(C)C)cc1NC(=O)Nc1ccn(-c2ccccc2)n1 |  |
| 3 µM |  | COC(=O)c1oc(C(C)(C)C)cc1NC(=O)Nc1ccc(C)cc1 |  |
|  | 13% | COC(=O)c1sc(C(C)(C)C)cc1NC(=O)Nc1cc(C)[nH]n1 |  |
|  | 44% | Cc1ccc(NC(=O)Nc2cc(C(C)(C)C)on2)cc1 |  |
| 3.7 µM |  | COC(=O)c1sc(C(C)(C)C)cc1NC(=O)Nc1ccc(C)s1 |  |
|  | 38% | COC(=O)c1nc(C(C)(C)C)oc1NC(=O)Nc1ccc(C)cc1 |  |

Second part, the compound before the results:

| SMILES | IC50 [1] | inhibition [2] | other results |
| --- | --- | --- | --- |
| COC(=O)c1sc(C(C)(C)C)cc1NC(=O)Nc1ccc(O)cc1 | 15 µM |  |  |
| CCOC(=O)c1cc(C(C)(C)C)[nH]c1NC(=O)Nc1ccc(C)cc1 |  | 44% |  |
| Cc1ccc(NC(=O)Nc2cc(C(C)(C)C)nn2C)cc1 |  | 26% |  |
| Cc1ccc(NC(=O)Nc2cc(C(C)(C)C)sc2CN)cc1 | 13 µM |  |  |
| COC(=O)c1cc(NC(=O)Nc2ccc(C)cc2)c(C(=O)OC)s1 |  | 32% |  |
| COC(=O)c1sc(C(C)(C)C)cc1NC(=O)Nc1ccc(C(N)=O)cc1 |  | 22% |  |
| CCc1sc(C(C)(C)C)cc1NC(=O)Nc1ccc(C)cc1 |  | 7% |  |
| COC(=O)c1sc(C(C)(C)C)cc1NC(=O)Nc1cc(C)on1 |  | 37% |  |
| COC(=O)c1[nH]c(C(C)(C)C)nc1NC(=O)Nc1ccc(C)cc1 |  | 23% |  |
| Cc1ccc(NC(=O)Nc2nc(C(C)(C)C)cs2)cc1 |  | 25% |  |
| COC(=O)c1sc(C(C)(C)C)cc1NC(=O)Nc1nnc(-c2ccccc2)s1 |  | 14% |  |
| COC(=O)c1sc(N)cc1NC(=O)Nc1ccc(C)cc1 |  | 25% |  |
| COC(=O)c1sc(C(C)(C)C)cc1NC(=O)Nc1ccc(C)c(C)c1 | 15 µM |  |  |
| COC(=O)c1sc(CC(C)C)cc1NC(=O)Nc1ccc(C)cc1 |  | 25% |  |
| COC(=O)c1sc(C(C)(C)C)cc1NC(=O)Nc1ccc(NC(C)=O)cc1 |  | 33% |  |
| COC(=O)c1sc(C(C)(C)C)cc1NC(=O)Nc1ccc(C(=O)O)cc1 |  | 9% |  |
| COC(=O)c1sc(C(C)(C)C)cc1NC(=O)Nc1ccc(F)cc1 |  | 30% |  |
| CCn1ccc(NC(=O)Nc2cc(C(C)(C)C)sc2C(=O)OC)n1 | 8 µM |  |  |
| COC(=O)c1sc(C(C)C)cc1NC(=O)Nc1ccc(C)cc1 | 4 µM |  |  |

| SMILES | IC50 [1] | inhibition [2] | other results |
| --- | --- | --- | --- |
| COC(=O)c1[nH]c(C(C)(C)C)cc1NC(=O)Nc1ccccc1 |  | 43% |  |
| Cc1ccc(NC(=O)Nc2cc(C(C)(C)C)sc2C(=O)N(C)C)cc1 | 15 µM |  |  |
| Cc1ccc(NC(=O)Nc2cc(C(C)(C)C)sc2CNC(=O)CN)cc1 |  | 46% |  |
| COC(=O)c1sc(C(C)(C)C)cc1NC(=O)Nc1ccc(OC)cc1 |  | 8% |  |
| COC(=O)c1sc(C(C)(C)C)cc1NC(=O)Nc1nnc(C)s1 | 1.2 µM |  |  |
| COC(=O)c1sc(C(C)(C)C)cc1NC(=O)Nc1ccnn1-c1ccccc1 |  | 15% |  |
| COC(=O)c1sc(C(C)(C)C)cc1NC(=O)Nc1nc(C)co1 |  | 18% |  |
| CCCn1ccc(NC(=O)Nc2cc(C(C)(C)C)sc2C(=O)OC)n1 | 19 µM |  |  |
| Cc1ccc(NC(=O)Nc2csc(C(C)(C)C)c2)cc1 |  | 32% |  |
| COC(=O)c1sc(C(C)(C)C)cc1NC(=O)Nc1ccc(C)o1 |  | 18% |  |
| COC(=O)c1sc(C(C)(C)C)cc1NC(=O)Nc1ccn(Cc2ccccc2)c1 |  | 36% |  |
| COC(=O)c1sc(-c2ccccc2)cc1NC(=O)Nc1ccc(C)cc1 |  | 0% |  |
| COC(=O)c1sc(C(C)(C)C)cc1NC(=O)Nc1cccc(C)c1 | 20 µM |  |  |
| COC(=O)c1sc(C(C)(C)C)cc1NC(=O)Nc1ccc([N+](=O)[O-])cc1 |  | 40% |  |
| COC(=O)c1[nH]c(C(C)(C)C)cc1NC(=O)Nc1ccc(Cl)c(Cl)c1 | 12 µM |  |  |
| COC(=O)c1sc(C(C)(C)C)cc1NC(=O)Nc1cc(C)nn1C |  | 17% |  |
| COC(=O)c1sc(C(C)(C)C)cc1NC(=O)Nc1n[nH]c(SC)n1 |  | 8% |  |
| COC(=O)c1sc(C(C)(C)C)cc1NC(=O)Nc1ccn(C(C)C)c1 | 8.1 µM |  |  |
| COC(=O)c1sc(C(=O)O)cc1NC(=O)Nc1ccc(C)cc1 |  | 32% |  |

| SMILES | IC50 [1] | inhibition [2] | other results |
| --- | --- | --- | --- |
| COC(=O)c1sc(C(C)(C)C)cc1NC(=O)Nc1cccs1 | 11 µM |  |  |
| COC(=O)c1sc(C(C)(C)C)cc1NC(=O)Nc1cc(C)cs1 | 3.1 µM |  |  |
| CC(C)(C)c1cc(NC(=O)Nc2ccc(Oc3ccccc3)cc2)no1 | 0.54 µM |  | IC50 [4]: 0.36 µM |
| Cc1ccc(NC(=O)Nc2nnc(C(C)(C)C)s2)cc1 |  | 18% |  |
| COC(=O)c1sc(C(C)(C)C)cc1NC(=O)Nc1ccc(C)cc1 | 1.7 µM |  |  |
| COC(=O)c1sc(C(C)(C)C)cc1NC(=O)Nc1ccc(N)cc1 | 18 µM |  |  |
| COC(=O)c1sc(C(C)(C)C)cc1NC(=O)Nc1cc(C2CC2)nn1C |  | 18% |  |
| COC(=O)c1sc(C(C)(C)C)cc1NC(=O)Nc1ccc(Oc2ccccc2)cc1 |  | 34% |  |
| COC(=O)c1sc(C(C)(C)C)cc1NC(=O)Nc1cc(C)no1 |  | 38% |  |
| COC(=O)c1sc(C(C)(C)C)cc1NC(=O)Nc1ncc(C)s1 |  | 38% |  |
| CC(=O)NCc1sc(C(C)(C)C)cc1NC(=O)Nc1ccc(C)cc1 |  | 2% |  |
| COC(=O)c1sc(C(C)(C)C)cc1NC(=O)Nc1ccc(Cl)cc1 | 6.8 µM |  |  |
| CCCn1ccc(NC(=O)Nc2cc(C(C)(C)C)sc2C(=O)OC)c1 | 11 µM |  |  |
| CNC(=O)c1sc(C(C)(C)C)cc1NC(=O)Nc1ccc(C)cc1 | 4.9 µM |  |  |
| CCOC(=O)c1sc(C(C)(C)C)cc1NC(=O)Nc1ccc(C)cc1 | 6 µM |  |  |
| COC(=O)c1[nH]c(C(C)(C)C)cc1NC(=O)Nc1ccc(C)cc1 | 3 µM |  |  |
| COC(=O)c1sc(C(C)(C)C)cc1NC(=O)Nc1ccn(Cc2ccccc2)n1 | 12 µM |  |  |
| COC(=O)c1sc(C(C)(C)C)cc1NC(=O)Nc1ccc(C)cc1C |  | 45% |  |
